# ChEMBL document CHEMBL2429825, “Structure-activity studies of divin: an inhibitor of bacterial cell division” (ACS Med Chem Lett, 2013)
# Activity calls are given as the source filed them. No cut-off for these calls is given here.
# What was measured:
# Caulobacter vibrioides [1] = assay: Antimicrobial activity against Caulobacter crescentus CB15N assessed as cell division arrest after the initiation of midcell constriction at MIC after 17 hrs by phase contrast microscopy; assay type: functional, organism-based
# Method in brief: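 C. crescentus CB15N cells were incubated with compound for 17 h, then imaged to score cell-division phenotype at the midcell constriction stage.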
# Caulobacter vibrioides [2] = assay: Antimicrobial activity against Caulobacter crescentus CB15N after 17 hrs by two-fold serial dilution technique; assay type: functional
# [3] = Solubility of the compound by light scattering fluorescence spectrophotometry; assay type: physicochemical
# Method in brief: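 Solubility was measured in M8 medium containing 2% DMSO by a light-scattering assay.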
# Escherichia coli = assay: Antimicrobial activity against tolc-defecient Escherichia coli BW25113 after 17 hrs by two-fold serial dilution technique; assay type: functional; conditions: BW25113, 17 h
# Method in brief: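 MIC by serial dilution following a CLSI protocol. E. coli BW25113 ΔtolC was grown in M8 medium.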
# Caulobacter vibrioides [4] = assay: Bacteristatic activity against Caulobacter crescentus CB15N assessed as inhibition of cell growth at 2.5 to 20 uM by plate reader analysis; assay type: functional, organism-based
# Klebsiella pneumoniae = assay: Antimicrobial activity against clinical isolates of Klebsiella pneumoniae by serial dilution technique; assay type: functional
# Method in brief: (§1)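 Clinical pathogenic isolates were tested for growth inhibition in M8 medium.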
# Acinetobacter baumannii = assay: Antimicrobial activity against clinical isolates of Acinetobacter baumannii by serial dilution technique; assay type: functional; method in brief: as §1
# Shigella boydii = assay: Antimicrobial activity against clinical isolates of Shigella boydii by serial dilution technique; assay type: functional; method in brief: as §1
# Vibrio cholerae = assay: Antimicrobial activity against clinical isolates of Vibrio cholerae by serial dilution technique; assay type: functional
# Klebsiella aerogenes = assay: Antimicrobial activity against clinical isolates of Enterobacter aerogenes by serial dilution technique; assay type: functional; method in brief: as §1
# Morganella morganii = assay: Antimicrobial activity against clinical isolates of Morganella morganii by serial dilution technique; assay type: functional; method in brief: as §1
# Salmonella typhimurium = assay: Antimicrobial activity against clinical isolates of Salmonella typhimurium by serial dilution technique; assay type: functional, Salmonella enterica subsp. enterica serovar Typhimurium; conditions: Salmonella enterica; method in brief: as §1
Structure (SMILES),Activity (Caulobacter vibrioides [1]),MIC (Caulobacter vibrioides [2]) [µM],solubility kinetic [3] [µM],MIC (Escherichia coli) [µM],further results
Cc1nccn1CCC(=O)N/N=C/c1c(O)ccc2ccccc12,Active,7.5,10,12.5,
O=C(CCn1c(C(F)(F)F)nc2ccccc21)N/N=C/c1c(O)ccc2ccccc12,,7.5,30,> 50,
C/C(=N\NC(=O)CCn1c(C)nc2ccccc21)c1c(O)ccc2ccccc12,,> 20,,> 50,
Cc1nc2ccccc2n1CCCC(=O)N/N=C/c1c(O)ccc2ccccc12,Active,5,120,10,
Cc1nc2ccccc2n1CCC(=O)NNCc1c(O)ccc2ccccc12,,40,,50,
COc1ccc2ccccc2c1/C=N/NC(=O)CCn1c(C)nc2ccccc21,,> 20,,> 50,
Cc1nc2cc(Cl)ccc2n1CCC(=O)N/N=C/c1c(O)ccc2ccccc12,Active,5,210,7.5,Activity (Caulobacter vibrioides [4]): Active
CN(C)Cc1nc2ccccc2n1CCC(=O)N/N=C/c1c(O)ccc2ccccc12,,5,90,12.5,
Cc1nc2cc(Cl)c(Cl)cc2n1CCC(=O)N/N=C/c1c(O)ccc2ccccc12,Active,3.8,90,6.3,MIC (Klebsiella pneumoniae): 50 µM; MIC (Acinetobacter baumannii): 50 µM; MIC (Shigella boydii): 25 µM; MIC (Vibrio cholerae): 3 µM; MIC (Klebsiella aerogenes): 12 µM; MIC (Morganella morganii): > 50 µM; Activity (Caulobacter vibrioides [4]): Active; MIC (Salmonella typhimurium): 25 µM
Cc1nc2ccccc2n1CCC(=O)N/N=C/c1cccc2ccccc12,,> 20,,50,
CC(=O)Oc1ccc2ccccc2c1/C=N/N(C(C)=O)C(=O)CCn1c(C)nc2ccccc21,,> 40,,50,
Cc1nc2cnccc2n1CCC(=O)N/N=C/c1c(O)ccc2ccccc12,Active,5,90,12.5,
Cc1nc2ccccc2n1CCC(=O)N/N=C/c1ccc(N(C)C)c2ccccc12,,> 20,,> 50,
Cc1nc2ccccc2n1CC(=O)N/N=C/c1c(O)ccc2ccccc12,,5,20,25,
Cc1nc2ccccc2n1CCC(=O)N/N=C/c1ccccc1F,,> 20,,> 50,
C=CCOc1ccc2ccccc2c1/C=N/NC(=O)CCn1c(C)nc2ccccc21,,> 20,,> 50,
Cc1nc2ccncc2n1CCC(=O)N/N=C/c1c(O)ccc2ccccc12,,10,,25,
[N-]=[N+]=NCc1nc2ccccc2n1CCC(=O)N/N=C/c1c(O)ccc2ccccc12,Active,5,20,12.5,
Cc1nc2ccccc2n1CCC(=O)N/N=C/c1ccccc1O,,15,,50,
Cc1nc2ccccc2n1CCC(=O)N/N=C/c1c(O)ccc2ccccc12,Active,5,20,12.5,MIC (Klebsiella pneumoniae): > 50 µM; MIC (Acinetobacter baumannii): 50 µM; MIC (Shigella boydii): 50 µM; MIC (Vibrio cholerae): 6 µM; MIC (Klebsiella aerogenes): 50 µM; MIC (Morganella morganii): > 50 µM; MIC (Salmonella typhimurium): 50 µM
COc1ccc2ccccc2c1/C=N/NC(=O)CCn1c(C(F)(F)F)nc2ccccc21,,> 20,,> 50,
Cc1nc2ccccc2n1CCC(=O)N/N=C/c1ccc(O)c2ccccc12,,> 20,,> 50,
O=C(CCn1cnc2ccccc21)N/N=C/c1c(O)ccc2ccccc12,Active,7.5,30,12.5,
Cc1nc2ccccc2n1CCC(=O)N/N=C/c1ccc(F)c2ccccc12,,> 20,,> 50,
Cc1nc2ccccc2n1CCC(=O)N/N=C/c1c(O)ccc2cc(O)ccc12,,5,,12.5,
